# From article PMC7474130 (Journal of Pharmaceutical Analysis, 2020)
# Like-named read-outs stand apart in the source and are kept apart here.
# What was measured:
# [1] = type: in vivo, Male Sprague-Dawley (SD) rats; settings: for Cmax / half-life: male, Sprague-Dawley, rat, po, 6.8 g/kg
# Outline: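 Untreated male SD rats (220 ± 20 g; six) were housed at 25 ± 3 °C and 45 ± 5% humidity with free access to food and water. Plasma was analysed by UHPLC-Q-Orbitrap-MS (IS, 1/concentration2-weighted calibration), with non-compartmental analysis.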
# [2] = type: in vivo, Male Sprague-Dawley (SD) rats; settings: plasma; for AUC0-t / AUC0-∞: IM rats, oral ZSS aqueous extract 6.8 g/kg, mean ± SD, n = 6; for Cmax / Tmax / half-life: male, Sprague-Dawley, rat, po, 6.8 g/kg
# Outline: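 Male SD rats (220 ± 20 g) made insomniac with PCPA 400 mg/kg i.p. daily for three days (suspended in 0.5% CMC-Na); six rats. Plasma (3500 × g, 10 min, 4 °C) was held at −80 °C. Analysis used UHPLC-Q-Orbitrap-MS with internal standards and non-compartmental parameters.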
# [3] = Stability of analytes in rat plasma under different storage conditions; type: in vitro ADME
# Outline: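 Blank rat plasma spiked at three QC concentrations, five replicates each. Plasma (100 μL) was precipitated with three volumes of acetonitrile plus IS, vortexed 5 min, centrifuged at 13,000 × g for 10 min at 4 °C, then dried under nitrogen. It was reconstituted in initial mobile phase and re-centrifuged. Extracts were held in the auto-sampler at 4 °C, then 3 μL injected. Quantitation used analyte/IS peak-area ratios on a 1/concentration2-weighted linear calibration.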
# [4] = NC rats, oral ZSS aqueous extract 6.8 g/kg, plasma, mean ± SD, n = 6
# [5] = extracted plasma QC samples, 4 °C for 12 h (auto-sampler), high QC level
# [6] = extracted plasma QC samples, 4 °C for 12 h (auto-sampler), low QC level
# [7] = extracted plasma QC samples, 4 °C for 12 h (auto-sampler), middle QC level
# [8] = rat plasma, Frozen for 30 days (−80 °C), high QC level
# [9] = rat plasma, Frozen for 30 days (−80 °C), low QC level
# [10] = rat plasma, Frozen for 30 days (−80 °C), middle QC level
# [11] = rat plasma, Three freeze-thaw cycles, high QC level
# [12] = rat plasma, Three freeze-thaw cycles, low QC level
# [13] = rat plasma, Three freeze-thaw cycles, middle QC level
SMILES,AUC0-t [2] [μg/L･h],AUC0-∞ [2] [μg/L･h],Cmax [2] [ng/mL],Tmax [2] [min],half-life [2] [min],"AUC0-t [1, 4] [μg/L･h]","AUC0-∞ [1, 4] [μg/L･h]",Cmax ([1]; plasma) [ng/mL],half-life ([1]; plasma) [min],"Stability, Accuracy (RE, %) [3, 5] [%]","Stability, Accuracy (RE, %) [3, 6] [%]","Stability, Accuracy (RE, %) [3, 7] [%]","Stability, Accuracy (RE, %) [3, 8] [%]","Stability, Accuracy (RE, %) [3, 9] [%]","Stability, Accuracy (RE, %) [3, 10] [%]","Stability, Accuracy (RE, %) [3, 11] [%]","Stability, Accuracy (RE, %) [3, 12] [%]","Stability, Accuracy (RE, %) [3, 13] [%]",also measured
COc1cc2oc(-c3ccc(O)cc3)cc(=O)c2c(O)c1[C@@H]1O[C@H](CO)[C@@H](O)[C@H](O)[C@H]1O [swertisin],–,–,–,–,–,–,–,–,–,–,–,–,–,–,–,–,–,–,"concentration in rat plasma ([1]; after oral administration of ZSS aqueous extract): too low for detection; content in bile and feces ([1]; after oral administration of ZSS aqueous extract, data not open): high content"
"COc1cc2c(cc1O)C(Cc1ccc(O)cc1)NCC2 (stereo not drawn) [Coclaurine, coclaurine]",0.91 ± 0.26,0.93 ± 0.28,2.48 ± 0.98,13.8 ± 5.4,24.6 ± 16.8,1.08 ± 0.30,1.13 ± 0.27,1.98 ± 0.82,27 ± 10.2,7.71,14.88,3.35,−1.99,14.76,9.58,8.75,11.85,9.48,"Tmax [1, 4]: 16.2 ± 5.4 min"
"COc1ccc2c(c1O)-c1c(O)c(OC)cc3c1[C@H](C2)[N+](C)(C)CC3 [Magnoflorine, magnoflorine]",45.13 ± 24.46,51.87 ± 23.75,35.1 ± 13.7,12 ± 4.2,161 ± 76.8,54.56 ± 21.90,69.51 ± 28.52,40.6 ± 12.7,190 ± 118,11.25,−4.56,−11.99,9.01,−14.77,0.05,8.06,−5.49,5.31,–
